Results on three molecules are retold here after ChEMBL document CHEMBL1136179, “Prolylisoxazoles: potent inhibitors of prolyloligopeptidase with antitrypanosomal activity” (Bioorg Med Chem Lett, 2003).

Assay [1] has as its system Leishmania donovani. Description: Antiprotozoal activity against Leishmania donovani L82 was determined. Format: functional. Conditions: read-out: ED50 (the source's name). The gist of the method:
(§1)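 Leishmania donovani strain L82 was tested against test compounds, with pentostam as the reference drug.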

Assay [2] deals with KB. Description: Toxicity in T. b. rhodesiense STIB900 infected KB cells. Conditions: Homo sapiens, read-out: ED50 (the source's name). The assay is classed as functional. An outline of the steps:
(§2)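 Cytotoxicity was measured on KB cells, with podophyllotoxin as the reference drug.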

Assay [3] deals with KB. Description: Toxicity in Trypanosoma cruzi Lac Z infected KB cells. The assay is classed as functional. Conditions: Homo sapiens, read-out: ED50 (the source's name). The gist of the method:
as §2

The subject of assay [4] is KB. Nature of the assay: Toxicity in Leishmania donovani L82 infected KB cells. Conditions: Homo sapiens, read-out: ED50 (the source's name). The assay is classed as functional. An outline of the steps: as §2
For assay [5], the system named is Leishmania donovani. Nature of the assay: Antiprotozoal activity against Leishmania donovani L82 at a dose of 30 ug/mL. Compound was toxic to host macrophages. The assay is classed as functional. The gist of the method:
as §1

Assay [6] has as its system Leishmania donovani. Nature of the assay: Antiprotozoal activity against Leishmania donovani L82 at a dose of 3 ug/mL. The assay is classed as functional. The gist of the method: as §1
In assay [7] the test system is Leishmania donovani. Nature of the assay: Antiprotozoal activity against Leishmania donovani L82 at a dose of 10 ug/mL. The assay is classed as functional. The gist of the method: as §1
The test system of assay [8] is Trypanosoma cruzi. Description: Antiprotozoal activity against Trypanosoma cruzi Lac Z was determined. The assay is classed as functional. Conditions: read-out: ED50 (the source's name). An outline of the steps:
(§3)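 Trypanosoma cruzi of the Lac Z strain was tested, with benznidazol as the reference drug.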

The subject of assay [9] is Trypanosoma brucei rhodesiense. Nature of the assay: Antiprotozoal activity against T. b. rhodesiense STIB900 at a dose of 10 ug/mL. The assay is classed as functional. An outline of the steps:
(§4)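 Trypanosoma brucei rhodesiense strain STIB900 was tested, with pentamidine as the reference drug.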

The subject of assay [10] is Trypanosoma brucei rhodesiense. Nature of the assay: Antiprotozoal activity against T. b. rhodesiense STIB900 at a dose of 1 ug/mL. The assay is classed as functional. The gist of the method:
as §4

Assay [11] concerns Trypanosoma brucei rhodesiense. Description: Antiprotozoal activity against T. b. rhodesiense STIB900 at a dose of 3 ug/mL. The assay is classed as functional. An outline of the steps: as §4
In assay [12] the test system is Trypanosoma brucei rhodesiense. Nature of the assay: Antiprotozoal activity against T. b. rhodesiense STIB900 was determined. Format: functional. Conditions: read-out: ED50 (the source's name). An outline of the steps:
as §4

In assay [13] the test system is Trypanosoma cruzi. Description: Antiprotozoal activity against Trypanosoma cruzi Lac Z at a dose of 1 ug/mL. The assay is classed as functional. The gist of the method:
as §3

Assay [14] deals with Trypanosoma cruzi. Nature of the assay: Antiprotozoal activity against Trypanosoma cruzi Lac Z at a dose of 30 ug/mL. Compound was toxic to host macrophages. Format: functional. The gist of the method:
as §3

Assay [15] relates to Trypanosoma cruzi. Description: Antiprotozoal activity against Trypanosoma cruzi Lac Z at a dose of 3 ug/mL. Format: functional. The gist of the method: as §3
Assay [16] deals with Trypanosoma cruzi. Description: Antiprotozoal activity against Trypanosoma cruzi Lac Z at a dose of 10 ug/mL. The assay is classed as functional. An outline of the steps:
as §3

For assay [17], the system named is Trypanosoma brucei rhodesiense. Nature of the assay: Antiprotozoal activity against T. b. rhodesiense STIB900 at a dose of 30 ug/mL.
A further assay concerns the target T1, Prolyl endopeptidase (Homo sapiens, UniProt P48147).
T1 sequence (P48147 whole entry): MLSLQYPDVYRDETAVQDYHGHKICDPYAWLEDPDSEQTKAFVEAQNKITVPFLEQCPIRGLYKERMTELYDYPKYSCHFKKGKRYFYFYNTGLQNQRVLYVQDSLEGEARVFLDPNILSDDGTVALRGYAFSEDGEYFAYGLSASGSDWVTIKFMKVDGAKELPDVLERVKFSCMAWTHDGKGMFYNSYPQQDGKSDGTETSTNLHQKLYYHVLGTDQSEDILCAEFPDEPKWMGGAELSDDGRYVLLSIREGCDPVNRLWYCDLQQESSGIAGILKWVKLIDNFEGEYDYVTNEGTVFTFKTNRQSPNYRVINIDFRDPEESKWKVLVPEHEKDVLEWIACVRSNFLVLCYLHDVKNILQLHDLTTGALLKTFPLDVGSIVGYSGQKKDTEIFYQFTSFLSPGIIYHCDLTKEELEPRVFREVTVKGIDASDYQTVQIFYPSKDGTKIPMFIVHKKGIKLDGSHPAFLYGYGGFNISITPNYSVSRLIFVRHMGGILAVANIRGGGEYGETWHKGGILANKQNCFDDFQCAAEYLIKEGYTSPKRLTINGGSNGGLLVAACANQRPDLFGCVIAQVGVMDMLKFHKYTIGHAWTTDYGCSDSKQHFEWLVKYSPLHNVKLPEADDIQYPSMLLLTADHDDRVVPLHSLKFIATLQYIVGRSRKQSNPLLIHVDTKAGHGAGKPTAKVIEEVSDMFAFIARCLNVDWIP
Description: In vitro inhibitory activity determined against prolyl oligopeptidase (PO) in human; Moderately active.

Assay [18] relates to Leishmania donovani. Nature of the assay: Antiprotozoal activity against Leishmania donovani was determined. Conditions: read-out: ED50.
Assay [19] has as its system KB. Description: Toxicity in Leishmania donovani infected KB cells. Format: functional. The note with it: Homo sapiens, read-out: ED50 (the source's name). The gist of the method: as §2
Assay [20] has as its system KB. Nature of the assay: Toxicity in Trypanosoma cruzi infected KB cells. The note with it: Homo sapiens, read-out: ED50 (the source's name). The assay is classed as functional. An outline of the steps:
as §2

Assay [21] concerns Leishmania donovani. Nature of the assay: Antiprotozoal activity against Leishmania donovani at a dose of 10 ug/mL. Format: functional. The gist of the method: as §1
In assay [22] the test system is Leishmania donovani. Description: Antiprotozoal activity against Leishmania donovani at a dose of 30 ug/mL. Compound was toxic to host macrophages. The assay is classed as functional. An outline of the steps:
as §1

The test system of assay [23] is Leishmania donovani. Description: Antiprotozoal activity against Leishmania donovani at a dose of 3 ug/mL. The assay is classed as functional. An outline of the steps:
as §1

Assay [24] concerns Trypanosoma cruzi. Nature of the assay: Antiprotozoal activity against Trypanosoma cruzi was determined. The assay is classed as functional. Conditions: read-out: ED50 (the source's name). The gist of the method:
as §3

The subject of assay [25] is Trypanosoma brucei rhodesiense. Nature of the assay: Antiprotozoal activity against T. b. rhodesiense at a dose of 10 ug/mL. Format: functional. An outline of the steps:
as §4

In assay [26] the test system is Trypanosoma brucei rhodesiense. Nature of the assay: Antiprotozoal activity against T. b. rhodesiense at a dose of 1 ug/mL. Format: functional. An outline of the steps:
as §4

Assay [27] concerns Trypanosoma brucei rhodesiense. Description: Antiprotozoal activity against T. b. rhodesiense at a dose of 3 ug/mL. Format: functional. The gist of the method:
as §4

Assay [28] has as its system Trypanosoma brucei rhodesiense. Nature of the assay: Antiprotozoal activity against T. b. rhodesiense was determined. The assay is classed as functional. The note with it: read-out: ED50 (the source's name). The gist of the method: as §4
Assay [29] relates to Trypanosoma cruzi. Nature of the assay: Antiprotozoal activity against Trypanosoma cruzi at a dose of 10 ug/mL. Format: functional. An outline of the steps: as §3
Assay [30] deals with Trypanosoma cruzi. Description: Antiprotozoal activity against Trypanosoma cruzi at a dose of 1 ug/mL. The assay is classed as functional. The gist of the method: as §3
Assay [31] concerns Trypanosoma cruzi. Nature of the assay: Antiprotozoal activity against Trypanosoma cruzi at a dose of 30 ug/mL. Compound was toxic to host macrophages. The assay is classed as functional. The gist of the method: as §3
In assay [32] the test system is Trypanosoma cruzi. Nature of the assay: Antiprotozoal activity against Trypanosoma cruzi at a dose of 3 ug/mL. Format: functional. An outline of the steps:
as §3

The test system of assay [33] is KB. Nature of the assay: Toxicity in T. b. rhodesiense infected KB cells. The assay is classed as functional. The note with it: Homo sapiens, read-out: ED50 (the source's name). An outline of the steps:
as §2

The subject of assay [34] is Trypanosoma brucei rhodesiense. Nature of the assay: Antiprotozoal activity against T. b. rhodesiense at a dose of 30 ug/mL.

Each structure is given as a SMILES string. Values after ≈ are worked out from the molar mass of the structure shown.

In general, inhibition refers to the percentage by which the read-out fell short of the control. A higher inhibition goes with strong suppression. In the case of `O=C(c1cc(COCc2ccccc2)on1)[C@@H]1CCCN1C(=O)[C@@H]1CCCN1C(=O)CCCc1ccccc1`, the EC50 in the assay with Leishmania donovani [1] was 13.1 µg/mL (≈ 24.7 µM); in the assay on KB [2], above 300 µg/mL; with KB [3] it was above 300 µg/mL; in the assay with KB [4], above 300 µg/mL; in the assay with Trypanosoma cruzi [8], 4.7 µg/mL (≈ 8.87 µM); in assay [12], 5.5 µg/mL (≈ 10.4 µM). The inhibition at 30 µg/mL in the assay on Leishmania donovani [5] came to 100%; in the assay on Trypanosoma cruzi [14] it was 86.7%; in assay [17], 99.9%. For the same molecule, the inhibition at 3 µg/mL with Leishmania donovani [6] worked out at 0%; in assay [11] it was 6.9%; in the assay on Trypanosoma cruzi [15], 42.6%. Also, the results for the inhibition at 10 µg/mL (with Leishmania donovani [7]; in assay [9]; in the assay on Trypanosoma cruzi [16]) were 6.9%, 95.5% and 69.4%, respectively. For the same molecule, the inhibition at 1 µg/mL in assay [10] stood at 0.9%; in the assay with Trypanosoma cruzi [13], 16%.
The IC50 is the concentration needed to halve the response being measured. A low value points to greater potency in that assay. Consider `COC(=O)c1onc(C(=O)[C@@H]2CCCN2C(=O)[C@@H]2CCCN2C(=O)OCc2ccccc2)c1C(=O)OC`, for which, on Prolyl endopeptidase, the half-maximal inhibitory concentration (IC50) was above 1000 nM.
As to `O=C(c1cc(-c2ccccc2)on1)[C@@H]1CCCN1C(=O)[C@@H]1CCCN1C(=O)OCc1ccccc1`, the EC50 with Leishmania donovani [18] was found to be 13.5 µg/mL (≈ 28.5 µM); with KB [19] it was 23 µg/mL (≈ 48.6 µM); with KB [20] it was 23 µg/mL (≈ 48.6 µM); in the assay on Trypanosoma cruzi [24], 6.7 µg/mL (≈ 14.1 µM); in assay [28], 2.2 µg/mL (≈ 4.65 µM); with KB [33] it was 23 µg/mL (≈ 48.6 µM). Moreover, the inhibition at 10 µg/mL in the assay with Leishmania donovani [21] is 1.8%; in assay [25], 99.8%; in the assay with Trypanosoma cruzi [29], 59.9%. Further, the inhibition at 30 µg/mL was 100% with Leishmania donovani [22], 86.7% in the assay with Trypanosoma cruzi [31] and 99.9% in assay [34]. For the same molecule, the results for the inhibition at 3 µg/mL (in the assay on Leishmania donovani [23]; in assay [27]; with Trypanosoma cruzi [32]) were 0%, 83.4% and 29%, respectively. Besides, the inhibition at 1 µg/mL in assay [26] amounted to 7.7%; in the assay with Trypanosoma cruzi [30] it was 10.8%.
